Measurements: PMC4674087 (ChemMedChem, 2015)
≈ marks a conversion by molar mass, not a printed value. Where “and” joins values, the source holds several entries; their conditions need not be identical. Equal entries are not always repeated. Each block holds one molecule with its values, some of them ahead of it.

How the values were obtained:
[1] = test system: mitochondrial permeability transition pore (mtPTP); assay: Calcium retention capacity; assay type: biochemical, mouse; details: for CRC/CRC0: at 1.56 µM, average ±SEM, n≥3
[2] = test system: mitochondrial permeability transition pore (mtPTP); assay: Mitochondrial swelling assay; assay type: biochemical, mouse; details: for EC50: read-out: mitochondrial swelling EC50, isolated mouse liver mitochondria
[3] = HeLa cell viability assay; assay type: cell-based, human; details: human, HeLa cells, with verapamil (20 µM) or CsH (2 µg/mL)
Method in brief: (§1)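 HeLa cells are grown in DMEM with 10% FBS at 37 °C and 5% CO2, seeded at 1×10^4 per well, and left to adhere for 6 h. They are then exposed for 24 h to a range of test compound concentrations or 1% DMSO vehicle, with 20 µM verapamil or 2 µg/mL CsH present. Relative viable cell number is read with the CellTiter 96 Aqueous One kit.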

HeLa cells [4] = assay: HeLa cell viability assay; assay type: cell-based, human; details: 24 h, CsH or verapamil present
Method in brief: as §1

[5] = target: human norepinephrine transporter (NET) (Homo sapiens, UniProt P23975); assay: Eurofins LeadProfilingScreen panel; assay type: binding; details: read-out: inhibition of human norepinephrine transporter (NET)
adenosine A3 = target: T1, adenosine A3 (Homo sapiens, UniProt P0DMS8); assay: Eurofins LeadProfilingScreen panel; assay type: binding; details: read-out: inhibition of adenosine A3
T1 sequence (P0DMS8 1-318): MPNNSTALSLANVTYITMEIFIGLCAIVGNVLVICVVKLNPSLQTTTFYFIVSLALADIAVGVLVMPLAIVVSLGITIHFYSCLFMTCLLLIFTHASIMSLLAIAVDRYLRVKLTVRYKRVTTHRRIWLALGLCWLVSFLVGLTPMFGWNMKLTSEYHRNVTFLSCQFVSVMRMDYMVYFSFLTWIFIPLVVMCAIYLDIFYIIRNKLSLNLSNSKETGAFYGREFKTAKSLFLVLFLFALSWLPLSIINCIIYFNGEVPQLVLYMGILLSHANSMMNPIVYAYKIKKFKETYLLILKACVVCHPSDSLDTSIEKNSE

[6] = test system: other 66 targets in the panel (GPCRs, ion channels, transporters); assay: Eurofins LeadProfilingScreen panel, remaining targets; assay type: binding; details: 10 µM
Aqueous solubility = assay type: physicochemical; details: PBS
[7] = Plasma protein binding, human; assay type: in vitro ADME
[8] = Plasma protein binding, mouse; assay type: in vitro ADME
Plasma stability, human = assay type: in vitro ADME
Plasma stability, mouse = assay type: in vitro ADME
[9] = Microsomal stability, human liver microsomes; assay type: in vitro ADME
[10] = Microsomal stability, mouse liver microsomes; assay type: in vitro ADME
human mtPTP = assay: CRC of HeLa cells; assay type: cell-based
[11] = test system: mitochondrial permeability transition pore (mtPTP); assay: Chemical activation of mtPTP; assay type: biochemical, mouse; details: 1.56 µM; 10 µM Ca2+ plus PhAsO, diamide, Cu(OP)2 or NEM
[12] = test system: isolated mouse liver mitochondria; assay: Oxygen consumption of isolated mouse liver mitochondria; assay type: biochemical
HeLa cells [13] = assay: Oxygen consumption of HeLa cells; assay type: cell-based, human; details: CsH present
Method in brief: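 HeLa monolayers are seeded at 3×10^4 per well in DMEM and cultured for 24 h. Medium is replaced by serum- and antibiotic-free unbuffered DMEM (pH 7.4) containing 2 µg/mL CsH or 20 µM verapamil. Oxygen consumption is measured on a Seahorse XF24 with sequential additions, and protein per well is quantified by BCA afterwards. Results are mean ± SD of a representative experiment, repeated four times.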

[14] = test system: exon 9 col6a1 morphant zebrafish; assay: Zebrafish ColVI myopathy model, motor activity; assay type: in vivo; details: 5 and 10 µM in fish water, added at 21 hpf
[15] = test system: exon 9 col6a1 morphant zebrafish; assay: Zebrafish ColVI myopathy model, muscle birefringence; assay type: in vivo; details: 48 hpf; 5 and 10 µM in fish water, added at 21 hpf; ANOVA p < 0.05
[16] = isolated mouse liver mitochondria

Sequence of human norepinephrine transporter (NET) (P23975 whole entry): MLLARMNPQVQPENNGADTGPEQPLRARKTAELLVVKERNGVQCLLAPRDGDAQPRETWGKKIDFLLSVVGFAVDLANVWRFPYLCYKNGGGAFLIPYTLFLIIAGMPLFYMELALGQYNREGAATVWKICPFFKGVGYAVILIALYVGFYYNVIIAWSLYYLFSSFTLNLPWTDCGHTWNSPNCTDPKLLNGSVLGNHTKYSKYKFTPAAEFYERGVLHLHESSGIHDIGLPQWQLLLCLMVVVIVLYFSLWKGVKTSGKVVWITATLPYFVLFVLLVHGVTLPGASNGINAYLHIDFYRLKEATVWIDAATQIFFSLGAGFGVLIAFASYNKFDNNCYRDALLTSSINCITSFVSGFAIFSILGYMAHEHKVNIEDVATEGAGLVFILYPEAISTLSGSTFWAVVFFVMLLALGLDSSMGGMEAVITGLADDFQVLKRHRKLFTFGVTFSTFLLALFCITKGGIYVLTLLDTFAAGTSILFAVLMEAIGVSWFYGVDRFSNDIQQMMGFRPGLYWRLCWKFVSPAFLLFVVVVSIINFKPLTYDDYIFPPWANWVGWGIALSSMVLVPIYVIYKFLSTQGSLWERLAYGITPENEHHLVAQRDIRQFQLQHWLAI

Structure (SMILES): COc1cc(NC(=O)c2cc(-c3cccc(O)c3)on2)cc(OC)c1OC [Compound 1, 5-(3-hydroxyphenyl)-N-(3,4,5-trimethoxyphenyl)isoxazole-3-carboxamide]
CRC/CRC0 [1, 16]: 1.18 −0.06

Structure (SMILES): Cc1ccc(Cl)cc1NC(=O)c1cc(-c2ccc(F)c(O)c2)on1 [Compound 63, N-(5-Chloro-2-methylphenyl)-5-(4-fluoro-3-hydroxyphenyl)isoxazole-3-carboxamide]
CRC/CRC0 [1, 16]: 15.21±1.26 and 15.2 −1.3

Structure (SMILES): Cc1c(Cl)cccc1NC(=O)c1cc(-c2ccc(F)c(O)c2)on1 [Compound 60, N-(3-Chloro-2-methylphenyl)-5-(4-fluoro-3-hydroxyphenyl)isoxazole-3-carboxamide]
mtPTP opening (swelling) induced by 50 µM Ca2+ load ([2]; 1.56 µM compound): abolished | Ca2+ load required for mtPTP opening ([1]; 1.56 µM compound, 20 µM Ca2+ pulses, solvent control 80): ~ 960 nmol (mg protein)^−1 | CRC/CRC0 [1, 16]: 12.14±0.55 and 12.1 −0.6 | compound-to-solvent CRC ratio reached on augmenting the concentration ([1]; concentration-response, Figure 4D trace a): 15 | maximum CRC ratio relative to CsA-treated mitochondria [1, 16]: ~ 3 fold | effect on CRC in combination with 2 µM CsA ([1]; various concentrations of 60 plus 2 µM CsA): synergistic | CC50 at 24 h [3]: 39.5 ± 4.65 µM | concentration up to which not cytotoxic (HeLa cells [4]): 12.50 µM | inhibition at 10 µM [5]: 79% | inhibition at 10 µM (adenosine A3): 51% | inhibition of the other 66 targets in the panel [6]: ≤ 43% | Aqueous solubility (Aqueous solubility; pH 7.4): 16.1 µM | solubility (Aqueous solubility; pH 7.4, aqueous buffer, Aqueous solubility): 16 µM (≈ 5.55 µg/mL) | fraction unbound [7]: 0.11 | recovery [7]: 76% | fraction unbound [8]: < 0.01 | recovery [8]: 0% | half-life (Plasma stability, human): > 120 min | half-life (Plasma stability, mouse): < 30 min | half-life [9]: > 60 min | microsomal CLint [9]: < 116 µL/min/mg | half-life [10]: < 15 min | microsomal CLint [10]: > 462 µL/min/mg | CRC after treatment of intact HeLa cells, wash, then permeabilization (human mtPTP; 1.56 µM, 30 min): effective following treatment of intact human cells | CRC ratios of permeabilized HeLa cells (human mtPTP; increasing concentrations of 60): increased CRC ratios | mtPTP transition from closed to open after chemical activators [11]: prevented | respiratory control ratios, FCCP-stimulated and oligomycin-insensitive respiration [12]: No statistically significant differences | FCCP-stimulated and oligomycin-insensitive respiration (HeLa cells [13]): No statistically significant differences | motor function (spontaneous coiling events, touch-evoked response) [14]: dramatic improvement in motor function | muscle birefringence (structural muscle defects) [15]: significant recovery of muscle defects

More lines, main results first:

EC50 [2]: 0.0076 nM
Structure (SMILES): COc1ccc(-c2cc(C(=O)Nc3cc(Cl)ccc3C)no2)cc1O [Compound 46, N-(5-Chloro-2-methylphenyl)-5-(3-hydroxy-4-methoxyphenyl)isoxazole-3-carboxamide]
CRC/CRC0 [1, 16]: 10.02±0.34 | CC50 at 24 h [3]: > 50 µM

EC50 [2]: 10 nM
Structure (SMILES): COc1ccc(-c2cc(C(=O)Nc3cc(Cl)cnc3C)no2)cc1O [Compound 54, N-(5-Chloro-2-methylpyridin-3-yl)-5-(3-hydroxy-4-methoxyphenyl)isoxazole-3-carboxamide]
CRC/CRC0 [1, 16]: 10.10±1.14 and 10.1 −1.1 | CC50 at 24 h [3]: > 50 µM
